Measured values published in ChEMBL document CHEMBL4837218, “Synthesis and in vitro antitumour activity of 4(R)-methyl-3-O-phosphonomethyl-α-l-threose nucleosides” (Eur J Med Chem, 2021).
Calls of active or inactive are those of the source. No cut-off for these calls is given here.

Key:
MDA-MB-231 [1] = assay: Induction of G2/M phase cell cycle arrest in human MDA-MB-231 cells assessed as upregulation of cdc25c protein expression at 9 uM measured after 48 hrs in presence of cdc25c inhibitor, NSC663284 by western blot analysis; type: functional, cell-based
MDA-MB-231 [2] = assay: Cell cycle arrest in human MDA-MB-231 cells assessed as accumulation at G2/M phase at 3 uM measured after 48 hrs by propidium iodide staining based flow cytometry (reference value: 15.46 %); type: functional
MCF7 [3] = assay: Induction of G2/M phase cell cycle arrest in human MCF7 cells assessed as decrease in cyclinB1 protein expression at 1 to 4 uM measured after 48 hrs by western blot analysis; type: functional, cell-based; conditions: dose 1-4 µM
Method in brief: (§1)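 Cells exposed to graded concentrations for 48 h, then proteins extracted. Run on SDS-PAGE (5–15% gels) and transferred to nitrocellulose. Blocked 2 h in 5% nonfat milk in PBS/0.1% Tween 20, primary antibody overnight at 4 °C, biotin-conjugated secondary 1 h. Visualized on X-ray film with densitometric quantitation; three independent experiments.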

MCF7 [4] = assay: Induction of DNA damage in human MCF7 cells assessed as increase in Chk2 phosphorylation at Thr68 residue at 1 to 4 uM measured after 48 hrs by western blot analysis; type: functional, cell-based; conditions: dose 1-4 µM; method in brief: as §1
MCF7 [5] = assay: Induction of G2/M phase cell cycle arrest in human MCF7 cells assessed as downregulation of p-cdc2 protein expression at 4 uM measured after 48 hrs in presence of cdc25c inhibitor, NSC663284 by western blot analysis; type: functional, cell-based
Method in brief: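 Four groups (untreated, test compound, 0.3 NSC663284, combination) treated 48 h before protein extraction. Lysates resolved by SDS-PAGE (5–15%) and blotted to nitrocellulose. Blocked 2 h in 5% milk/PBS-0.1% Tween 20, primary antibody overnight at 4 °C, biotinylated secondary 1 h. Detected on X-ray film and quantified by densitometry.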

MDA-MB-231 [6] = assay: Induction of apoptosis in human MDA-MB-231 cells assessed as increase in cleaved caspase 9 protein expression at 9 uM measured after 48 hrs in presence of cdc25c inhibitor, NSC663284 by western blot analysis; type: functional, cell-based
Method in brief: (§2)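 Four arms per cell line: untreated, test compound, 0.3 µM NSC663284 alone, and combination. Proteins harvested after 48 h and resolved by SDS-PAGE on 5–15% gels, transferred to nitrocellulose. Blocked 2 h in milk/PBS-Tween, primary antibodies overnight at 4 °C, biotin-conjugated secondary. Read on X-ray film with densitometry.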

MCF7 [7] = assay: Induction of apoptosis in human MCF7 cells assessed as early apoptotic cells at 4 uM measured after 48 hrs in presence of cdc25c inhibitor, NSC663284 by AnnexinV-FITC/PI staining based flow cytometry (reference value: 0.9%); type: functional
MDA-MB-231 [8] = assay: Induction of G2/M phase cell cycle arrest in human MDA-MB-231 cells assessed as decrease in p-cdc2 protein expression at 3 to 9 uM measured after 48 hrs by western blot analysis; type: functional, cell-based; conditions: dose 3-9 µM; method in brief: as §1
MDA-MB-231 [9] = assay: Induction of apoptosis in human MDA-MB-231 cells assessed as increase in cleaved PARP protein expression at 9 uM measured after 48 hrs in presence of cdc25c inhibitor, NSC663284 by western blot analysis; type: functional, cell-based; method in brief: as §2
MCF7 [10] = assay: Induction of apoptosis in human MCF7 cells assessed as increase in cleaved PARP protein expression at 4 uM measured after 48 hrs in presence of cdc25c inhibitor, NSC663284 by western blot analysis; type: functional, cell-based; method in brief: as §2
MDA-MB-231 [11] = assay: Induction of apoptosis in human MDA-MB-231 cells assessed as increase in cleaved caspase 3 protein expression at 3 to 9 uM measured after 48 hrs by western blot analysis; type: functional, cell-based; conditions: dose 3-9 µM
Method in brief: (§3)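 MCF-7 and MDA-MB-231 breast cancer cells treated 48 h with a concentration series, then lysed for protein. SDS-PAGE on 5–15% gels, transfer to nitrocellulose. Blocked 2 h in 5% nonfat milk/PBS-0.1% Tween 20, primary antibodies overnight at 4 °C, biotin-conjugated secondary 1 h. X-ray film detection with densitometric quantification.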

MCF7 [12] = assay: Induction of apoptosis in human MCF7 cells assessed as increase in cleaved caspase 7 protein expression at 4 uM measured after 48 hrs in presence of cdc25c inhibitor, NSC663284 by western blot analysis; type: functional, cell-based; method in brief: as §2
MCF7 [13] = assay: Induction of mitochondrial membrane potential loss in human MCF7 cells assessed as green fluorescence intensity at 2 uM measured after 48 hrs by JC1 staining-based flow cytometry analysis (reference value: 8.1 %); type: functional
MDA-MB-231 [14] = assay: Induction of apoptosis in human MDA-MB-231 cells assessed as early apoptotic cells at 6 uM measured after 48 hrs by Annexin V-FITC/propidium iodide staining based flow cytometric analysis (reference value: 1%); type: functional
MCF7 [15] = assay: Induction of mitochondrial membrane potential loss in human MCF7 cells assessed as red fluorescence intensity at 4 uM measured after 48 hrs by JC1 staining-based flow cytometry analysis (reference value: 91.9%); type: functional
GES1 = assay: Antiproliferative activity against human GES1 cells assessed as growth inhibition measured after 72 hrs by MTT assay; type: functional, cell-based; conditions: GES1, 72 h
Method in brief: (§4)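 Cells seeded at 3000 exponentially growing cells/well and incubated 12 h at 37 °C. Medium then replaced with fresh medium containing graded compound concentrations for 72 h; 5-FU positive control. MTT (5 mg/mL solution) added for 4 h, formazan dissolved in DMSO, absorbance read at 570 nm (reference 630 nm). Relative percentage inhibition of viable cells calculated; IC50 reported as mean ± standard deviation.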

MCF7 [16] = assay: Induction of apoptosis in human MCF7 cells assessed as increase in cleaved caspase 9 protein expression at 4 uM measured after 48 hrs in presence of cdc25c inhibitor, NSC663284 by western blot analysis; type: functional, cell-based; method in brief: as §2
MDA-MB-231 [17] = assay: Induction of apoptosis in human MDA-MB-231 cells assessed as late apoptotic cells at 9 uM measured after 48 hrs by Annexin V-FITC/propidium iodide staining based flow cytometric analysis (reference value: 0.3 %); type: functional
MDA-MB-231 [18] = assay: Induction of G2/M phase cell cycle arrest in human MDA-MB-231 cells assessed as decrease in cyclinB1 protein expression at 3 to 9 uM measured after 48 hrs by western blot analysis; type: functional, cell-based; conditions: dose 3-9 µM; method in brief: as §1
MCF7 [19] = assay: Cell cycle arrest in human MCF7 cells assessed as accumulation at G1 phase at 1 uM measured after 48 hrs by propidium iodide staining based flow cytometry (reference value: 70.09 %); type: functional
MDA-MB-231 [20] = assay: Induction of apoptosis in human MDA-MB-231 cells assessed as early apoptotic cells at 3 uM measured after 48 hrs by Annexin V-FITC/propidium iodide staining based flow cytometric analysis (reference value: 1%); type: functional
MDA-MB-231 [21] = assay: Induction of apoptosis in human MDA-MB-231 cells assessed as increase in cleaved caspase 7 protein expression at 3 to 9 uM measured after 48 hrs by western blot analysis; type: functional, cell-based; conditions: dose 3-9 µM; method in brief: as §3
MGC-803 = assay: Anticancer activity against human MGC-803 cells assessed as inhibition of cell growth measured after 72 hrs by MTT assay; type: functional, cell-based; conditions: MGC-803, 72 h; method in brief: as §4
MDA-MB-231 [22] = assay: Induction of apoptosis in human MDA-MB-231 cells assessed as increase in Bax to Bcl2 ratio at 3 to 9 uM measured after 48 hrs by western blot analysis; type: functional, cell-based; conditions: dose 3-9 µM; method in brief: as §3

In the case of `C[C@H]1O[C@@H](n2cnc3c(N)nc(F)nc32)[C@H](O)[C@H]1OCP(=O)([O-])[O-].[Na+].[Na+]`, the Activity (MDA-MB-231 [1]) is reported as “inactive”, the Activity (MDA-MB-231 [2]) is reported as 20.27% and the Activity (MCF7 [3]) is reported as “Active”. The Activity (MCF7 [4]) was “Active”, the Activity (MCF7 [5]) was “inactive” and the Activity (MDA-MB-231 [6]) was “inactive”. For the same compound, the Activity (MCF7 [7]) was 8.6%, the Activity (MDA-MB-231 [8]) was “Active” and the Activity (MDA-MB-231 [9]) was “inactive”. For the same compound, the Activity (MCF7 [10]) was “inactive”, the Activity (MDA-MB-231 [11]) was “Active” and the Activity (MCF7 [12]) was “inactive”. For the same compound, the Activity (MCF7 [13]) was 32.8%, the Activity (MDA-MB-231 [14]) was 19.1% and the Activity (MCF7 [15]) was 41.9%. For the same compound, the IC50 (GES1) was 5.09 µM, the Activity (MCF7 [16]) was “inactive” and the Activity (MDA-MB-231 [17]) was 16%. The Activity (MDA-MB-231 [18]) was “Active”, the Activity (MCF7 [19]) was 63.54% and the Activity (MDA-MB-231 [20]) was 14.5%. The Activity (MDA-MB-231 [21]) was “Active”, the IC50 (MGC-803) was 6.18 µM and the Activity (MDA-MB-231 [22]) was “Active”.
